Results on 8 molecules are retold here after ChEMBL document CHEMBL3259777, “The cannabinoid acids, analogs and endogenous counterparts” (Bioorg Med Chem, 2014).

Bounds are passed on as bounds.

Usually ED50 stands for the dose at which the effect has come halfway, by size or by number of responders. In general, inhibition refers to the share of the control response that was lost under treatment. The Ki is the equilibrium dissociation constant of an inhibitor or competing ligand from its target.

Data set [1] is described as follows: Antiinflammatory activity in LPS-induced mouse […] cells assessed as PGJ2 synthesis at 10 uM relative to control. The class given is functional, RAW264.7.
The species entered for data set [2] is Mus musculus. Put plainly: Stimulation of phospholipase A2 in mouse brain synaptosomes using [1-14C]phosphotidylcholine as substrate assessed as arachidonic acid release relative to control. The data set is classed as subcellular.
Data set [3] has as its system RAW. The data set can be described thus: Antiinflammatory activity in mouse RAW cells assessed as arachidonic acid release at 3 uM after 1 hr by liquid scintillation counting analysis in presence of [14C]-arachidonic acid relative to control. The class given is functional. In outline:
(§1)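 RAW cells labelled 2 hr with 14C-arachidonic acid, then medium changed to RPMI + 0.1% BSA. Cells treated 1 hr with non-radioactive test agent added in 10 µl DMSO; DMSO alone as control. Release counted by LSC on a 0.1 ml medium aliquot, expressed as treated/control, means ± SD.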

The test system of data set [4] is RAW. Put plainly: Antiinflammatory activity in mouse RAW cells assessed as arachidonic acid release at 12 uM after 1 hr by liquid scintillation counting analysis in presence of [14C]-arachidonic acid relative to control. The class given is functional. In outline: as §1
The nature of data set [5]: Antiinflammatory activity in LPS-induced mouse […] cells assessed as PGJ2 synthesis at 3 uM in presence of polyclonal antiGPR18 relative to control. The class given is functional, RAW264.7.
Data set [6] can be described thus: Antiinflammatory activity in LPS-induced mouse […] cells assessed as PGJ2 synthesis at 3 uM relative to control. The data set is classed as functional, RAW264.7.
Data set [7] concerns RAW. The data set can be described thus: Antiinflammatory activity in mouse RAW cells assessed as arachidonic acid release at 6 uM after 1 hr by liquid scintillation counting analysis in presence of [14C]-arachidonic acid relative to control. The class given is functional. In outline:
as §1

In data set [8] the test system is RAW. Put plainly: Antiinflammatory activity in mouse RAW cells assessed as arachidonic acid release at 1.5 uM after 1 hr by liquid scintillation counting analysis in presence of [14C]-arachidonic acid relative to control. The class given is functional. The method in brief:
as §1

The test system of data set [9] is RAW. The data set can be described thus: Antiinflammatory activity in mouse RAW cells assessed as arachidonic acid release at 24 uM after 1 hr by liquid scintillation counting analysis in presence of [14C]-arachidonic acid relative to control. The data set is classed as functional. The method in brief:
as §1

Data set [10] relates to Mus musculus. The data set can be described thus: Antiinflammatory activity in mouse peritonitis model assessed as reduction of pro-inflammatory cell migration into peritoneal cavity at 0.3 mg/kg, po. The class given is functional. Details: scale not given: the % may be the effect or the level left. In outline: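 Mouse peritonitis induced by thioglycollate challenge. Compound given orally, and migration of pro-inflammatory cells into the peritoneal cavity quantified.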

Data set [11] concerns Mus musculus. The data set can be described thus: Antiinflammatory activity in mouse assessed as adhering leukocytes at 1 mg/kg, po after 6 hrs relative to vehicle-treated control. The data set is classed as functional. The method in brief: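 Given orally in oil over 0.01 to 1.0 mg/kg. Peritoneal cells collected from mice 6 hours after dosing and cultured 18-20 hours before leukocyte adhesion was measured. Compared with vehicle-dosed mice.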

The nature of data set [12]: Induction of LXA4 production in HFLS cells at 1 to 30 uM incubated for 1 hr followed by TNF-alpha challenge for 18 hrs by ELISA relative to control. The class given is functional, Homo sapiens.
For data set [13], the system named is Mus musculus. Put plainly: Antiinflammatory activity in mouse assessed as reduction of IL-1beta/TNF-alpha-induced leukocyte count in air pouches at 0.2 mg/kg/day. The data set is classed as functional. Details: scale not given: the % may be the effect or the level left. The method in brief: (§2)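 Mouse acute inflammation: IL-1β and TNFα injected into air pouches formed on the back. Drug dosed daily, and leukocytes counted in pouch exudates.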

Data set [14] relates to Mus musculus. The data set can be described thus: Antiinflammatory activity in mouse assessed as reduction of IL-1beta/TNF-alpha-induced leukocyte count in air pouches at 0.1 mg/kg/day. The class given is functional. Details: scale not given: the % may be the effect or the level left. In outline:
as §2

Data set [15] deals with Mus musculus. The data set can be described thus: Reduction of cell invasion to peritoneum in zymosan-A-induced FVB mouse peritonitis model at 1.5 mg/kg, iv by mass spectrometry. The class given is functional. Details: scale not given: the % may be the effect or the level left.
For data set [16], the system named is Rattus norvegicus. The data set can be described thus: Reversal of PAF-induced allodynia in ip dosed rat after 40 to 60 mins by paw withdrawal test. The class given is functional. In outline: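 Rat tonic inflammatory pain model with platelet-activating factor injected into the hind paw. Doses of 3, 4.5, 6.8, 10.1 and 15.2 mg/kg given i.p. Paw withdrawal threshold to mechanical pressure read 40-60 min post-drug. Approximate ED-50 estimated from the dose-response curve for reversal of PAF-induced allodynia.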

Data set [17] can be described thus: Drug metabolism in human hepatocytes assessed as parent compound remaining after 2 hrs. The data set is classed as ADME, cell-based, Hepatocyte. The note with it: read-out: Stability.
Data set [18] deals with Mus musculus. Put plainly: Induction of LXA4 production in zymosan-A-induced FVB mouse peritonitis model at 1.5 mg/kg, iv by mass spectrometry relative to control. The data set is classed as functional.
The nature of data set [19]: Plasma concentration in patient at 20 mg, po after 2 hrs. The data set is classed as ADME, organism-based. The settings on record: human. In outline: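 Single oral 20 mg dose in humans. Plasma sampled two hours post-dose, reported as mean ± R.S.D., n=9; glucuronide measured as well.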
Data set [20] can be described thus: Drug metabolism in dog hepatocytes assessed as parent compound remaining after 2 hrs. The class given is ADME, cell-based, Canis lupus familiaris, Hepatocyte. The settings on record: read-out: Stability.
The subject of data set [21] is Blood. The data set can be described thus: Induction of LXA4 production in human blood at 1 to 30 uM incubated for 5 hrs by ELISA. The class given is functional.
Data set [22] concerns Blood. Put plainly: Induction of LXA4 production in human blood at 25 uM after 1 hr in presence of 12/15 LOX inhibitor baicalein relative to control. The data set is classed as functional.
Data set [23] in a line: Inhibition of MMP-3 release in TNF alpha-induced HFLS cells at 10 uM. The data set is classed as functional. The note with it: Homo sapiens.
The nature of data set [24]: Drug metabolism in rat hepatocytes assessed as parent compound remaining after 2 hrs. The class given is ADME, cell-based, Hepatocyte. The settings on record: read-out: Stability.
Data set [25] relates to Rattus norvegicus. Put plainly: Analgesic activity in rat assessed as reversal of mechanical hyperalgesia at 0.1 to 1 mg/kg, po. The data set is classed as functional. The note with it: dose mg/kg 0.1-1.
The next data set concerns the target Cannabinoid receptor 1 (Homo sapiens, UniProt P21554). The data set can be described thus: Binding affinity to CB1 receptor (unknown origin).
A short description of data set [26]: Drug metabolism in cynomolgus monkey hepatocytes assessed as parent compound remaining after 2 hrs. The data set is classed as ADME, cell-based, Hepatocyte. The note with it: read-out: Stability.

Cannabinoid receptor 1, sequence (P21554 whole entry): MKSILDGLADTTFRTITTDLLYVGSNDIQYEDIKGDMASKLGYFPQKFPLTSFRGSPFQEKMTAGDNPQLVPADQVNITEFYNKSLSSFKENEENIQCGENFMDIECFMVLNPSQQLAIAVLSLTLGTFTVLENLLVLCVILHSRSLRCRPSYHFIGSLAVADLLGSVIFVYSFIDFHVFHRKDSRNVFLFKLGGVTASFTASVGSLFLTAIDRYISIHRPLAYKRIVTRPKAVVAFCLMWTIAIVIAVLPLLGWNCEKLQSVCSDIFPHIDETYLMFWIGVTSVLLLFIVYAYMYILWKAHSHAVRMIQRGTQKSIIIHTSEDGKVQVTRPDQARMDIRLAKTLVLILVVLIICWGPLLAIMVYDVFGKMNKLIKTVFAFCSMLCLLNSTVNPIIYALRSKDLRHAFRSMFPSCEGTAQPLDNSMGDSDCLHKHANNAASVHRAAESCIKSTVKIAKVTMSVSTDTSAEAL

Regarding `CCCCC/C=C\C/C=C\C/C=C\CCCCC(=O)NCC(=O)O`, the Activity in [1] was found to be 203%.

In the case of `CCCCC/C=C\C/C=C\C/C=C\C/C=C\CCCC(=O)N[C@@H](C)C(=O)O`, in [1], the Activity is recorded as 212%.

For the molecule `CCCCCCCC/C=C\CCCCCCCC(=O)NC(C)(C)C(=O)O`, in data set [1], the Activity is recorded as 118%.

Turning to `CCCCC/C=C\C/C=C\C/C=C\C/C=C\CCCC(=O)NC(C)(C)C(=O)O`, the Activity in data set [1] turned out to be 220%.

For `CCCCCc1cc(O)c2c(c1)OC(C)(C)[C@@H]1CCC(C(=O)O)=C[C@@H]21`, the Activity in the data set filed under Mus musculus [2] turned out to be 20%.

For the molecule `CCCCC/C=C\C/C=C\C/C=C\C/C=C\CCCC(=O)NCC(=O)O` [ARACHIDONOYL GLYCINE], the T/C with RAW [3] is 1.2; in the data set on RAW [4] it was 1.85; in the data set on RAW [7], 1.4; with RAW [8] it was 1; in the data set on RAW [9] it was 2.95. Besides, the Activity in [1] was 213%; in data set [5] it was 50%; in data set [6], 100%; with Mus musculus [10] it was 60%.

As to `CCCCCCC(C)(C)c1cc(O)c2c(c1)OC(C)(C)[C@@H]1CC=C(C(=O)O)C[C@@H]21` [LENABASUM], the Activity is 24% in the data set on Mus musculus [11]; 65.5% with Mus musculus [13]; 42.3% with Mus musculus [14]; 75% with Mus musculus [15]; over 90% with Blood [22]; “<=60%” in the data set with Rattus norvegicus [25]. Further, the Ratio was 2 in data set [12], 7 in the data set on Mus musculus [18] and 2 with Blood [21]. In the data set with Rattus norvegicus [16], the ED50 amounted to 4.2 mg/kg. In addition, the remaining at 2 h in data set [17] is 83%; in data set [20], 90%; in data set [24], 103%; in data set [26], 86%. Moreover, in data set [19], the concentration at 2 h worked out at 599 ng/mL. In addition, in data set [23], the inhibition at 10 µM is 88%. For the same molecule, at Cannabinoid receptor 1, the Ki stood at 5.7 nM.

As for `CCCCCCCCCCCCCCCC(=O)NCC(=O)O` [PALMITOYL GLYCINE], the Activity in data set [1] is listed as 100%.
